IMP-1 inhibitor: IMP-1 metallo-beta-lactamase inhibitors, primary screen, biochemical, epi-absorbance readout, Pseudomonas aeruginosa enzyme; purified IMP-1, nitrocefin hydrolysis, epi-absorbance fluorescence; inhibition, % at 5.6 µM; 290,000 compounds, 0.45% hits;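 active = inhibition above the mean plus 3 SD of all compounds in the same screening run, cut at about 4.5% in these data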;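 note: 0% = IMP-1 with DMSO and 100% = DMSO wells lacking enzyme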
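Assay system: purified recombinant IMP-1 beta-lactamase. Input: IMP-1 0.2 nM before substrate addition. Buffer or medium: Zinc- and detergent-supplemented HEPES buffer, pH 7.1. Schedule: 25 °C, 15 min preincubation, 25 min reaction. Signal: Epi-absorbance fluorescence, 480 nm excitation, 530 nm emission. Evaluation: percent inhibition from optical density relative to buffer-blank wells.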
VIM-2 inh: VIM-2 metallo-beta-lactamase inhibitors, primary screen, biochemical, epi-absorbance readout, Pseudomonas aeruginosa enzyme; purified VIM-2, nitrocefin hydrolysis, epi-absorbance fluorescence; inhibition, % at 5.6 µM; 290,000 compounds, 0.89% hits;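 active = inhibition above the mean of all tested compounds plus 3 SD, cutoff set per screening run, cut at about 7.5% in these data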;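 note: red hydrolysis product quenches plate fluorescence so inhibitors raise well fluorescence; 0% = enzyme with DMSO and 100% = DMSO without enzyme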
m5-HT2A agonist: mouse Htr2a agonists via beta-arrestin recruitment, primary screen, cell-based, luminescence. CHO-K1 mHTR2A beta-arrestin complementation; percent of 30 µM serotonin response. AID 624169, 2012. 5-hydroxytryptamine receptor 2A (Mus musculus), P35363. 360,000 compounds, 0.66% hits. activation, % at 7.6 µM;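 active = activation above a run cutoff, the mean activation of all tested compounds plus 3 SD, cut at about 14% in these data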;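 note: 0% = plate median of compound wells and 100% = 30 µM serotonin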
dFosB act: activators of delta FosB homodimer, primary screen, biochemical, fluorescence polarization, TAMRA-CDK5 oligo, single point | Protein FosB (Mus musculus), P13346 | purified delta FosB; percent of positive-control signal above neutral wells | activation, % at 25 µM | 340,000 compounds, 0.99% hits | AID 493131, 2011;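 active = mean activation above about 17%, with every replicate also reaching it, limit read from the data, passing the limit was not always enough; inconclusive = only one of the two conditions met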
Target sequence (P13346 whole entry, looked up): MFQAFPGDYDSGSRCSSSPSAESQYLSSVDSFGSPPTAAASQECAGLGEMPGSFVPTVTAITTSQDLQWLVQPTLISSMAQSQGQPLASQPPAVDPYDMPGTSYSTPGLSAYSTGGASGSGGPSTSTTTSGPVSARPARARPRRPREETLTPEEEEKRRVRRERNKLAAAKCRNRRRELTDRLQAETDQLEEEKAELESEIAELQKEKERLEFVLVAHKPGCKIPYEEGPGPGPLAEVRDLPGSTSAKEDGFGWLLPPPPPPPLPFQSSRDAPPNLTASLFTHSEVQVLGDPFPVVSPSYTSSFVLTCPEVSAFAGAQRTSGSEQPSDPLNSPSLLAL
The depositor's hits bear a star; ? = inconclusive; . = no result given. Rows were chosen to be rich in hits. Some 2.5% of all compounds tested hit in one or more screens of this group.

SMILES	IMP-1 inhibitor	VIM-2 inh	m5-HT2A agonist	dFosB act
O=c1c(=O)n(O)c2ccccc2n1O	11*	4	12	-4
O=C(CCS(=O)(=O)c1ccc(Cl)cc1)Nc1nnc(-c2ccco2)o1	.	.	3	-12
CCN(CC)CCNc1ccc(C)c2sc3ccc(O)cc3c(=O)c12	.	.	2	41*
Cc1ccc(-n2c(C)cc(/C=N/Nc3ccc([N+](=O)[O-])cn3)c2C)cc1	-2	0	0	-2
COc1ccc(NC(=O)CSc2nnc3ccc(-c4ccccn4)nn23)cc1OC	.	.	7	-5
CCn1c(=O)c(CCC(=O)NCCN2CCOCC2)c(C)c2c(C)nn(-c3ccccc3)c21	-2	9.6*	-2	-1
COC(=O)c1ccc(NS(=O)(=O)c2ccc(Cl)cc2)o1	2	1	5	-7
Cc1ccc(-n2sc3ccccc3c2=O)cc1S(=O)(=O)N1CCCCC1	-5	3	17*	-10
Cc1ccc(NC(=O)CN(C)C(=O)CCC(=O)c2cccs2)cc1	8.9*	-2	4	-4
COC(=O)C1=C(C)N(CCc2cc(OC)c(OC)c(OC)c2)C(=O)N[C@H]1c1ccccc1	.	.	0	4
Cc1ccc(Nc2cc(C)nc3nc(C)nn23)cc1	-5	8	4	-4
CCc1[nH]nc2c1C1(CCN(C(=O)c3ccccc3)CC1)C(C#N)=C(N)O2	-9	11*	-4	2
Cc1ccc(Nc2cc(C)nc3ccc(C)cc23)cc1	3	10.0*	-7	-11
O=S(=O)(c1ccccc1)N1CCC(n2nnc3cc(F)ccc32)CC1	0	2	-1	-4
CC(C)NC(=O)c1cc(C2CCCCN2C(=O)c2ccccc2)on1 (stereo not drawn)	.	.	-1	.
COc1ccc2ccccc2c1C(=O)/C=C\c1ccoc1	6.6*	-2	-2	-4
CC(=O)c1ccc(Nc2cc(C)nc3c(C)cc(C)cc23)cc1	-3	8.0*	-2	-18
C=CCn1c(SCC(=O)N2CCCC2)nc2c([nH]c3ccccc32)c1=O	-2	3	1	-6
COc1ccc(C(=O)CCC(=O)N2CCN(c3cc(C)ccc3C)CC2)cc1	-2	-3	-1	-7
CCCc1cc(=O)oc2cc(C)c(CN3CCCC3)c(O)c12	7.7*	4	-1	-12
CC(=O)Nc1ccc(S(=O)(=O)NC2=NCN(c3ccc([N+](=O)[O-])cc3)CN2)cc1	0	-2	3	24*
Cc1cccn2c(=O)c3cc(C(=O)N4CCOCC4)n(C)c3nc12	-1	8.2*	1	-2
Cc1ccc(Cn2c(N3CCNCC3)nc3c2c(=O)[nH]c(=O)n3C)cc1	27*	-1	4	-4
CC(C)C(=O)Nc1nnc(SCC(=O)NCc2ccco2)s1	1	5	2	3
CC(C)(C)OC(=O)N1CCC(c2c(C(=O)O)cnn2-c2ccc(Cl)cc2)CC1	2	3	1	-13
SMILES	IMP-1 inhibitor	VIM-2 inh	m5-HT2A agonist	dFosB act
CC(=O)c1ccc(Nc2cc(C)nc3nc(C)nn23)cc1	-1	5	-5	-4
CN1CCN(C(=O)c2ccc3c(c2)NC(=O)/C(=C/c2ccccc2)S3)CC1	-1	8.0*	-9	2
O=C(NC(Cc1c[nH]c2ccccc12)C(=O)O)c1cccc(S(=O)(=O)N2CCCCC2)c1 (stereo not drawn)	.	.	7	.
O=C(CSc1nnc(NC(=O)c2ccc(F)cc2)s1)NCc1ccco1	-1	12*	6	12
Cc1nc2ccccc2nc1N/N=C/c1ccc(O)cc1	-1	7.8*	1	-13
N#CC1=C(S)N(c2ccccc2)C(c2ccc(-c3cccc(Cl)c3)o2)NC1=O (stereo not drawn)	7.5*	-4	-3	-9
COc1cccc(CN(C(=O)/C=C/c2ccco2)C2CCS(=O)(=O)C2)c1 (stereo not drawn)	-4	-1	3	-16
CCOC(=O)N1CCN(C(=O)c2ccc3c(c2)NC(=O)/C(=C/c2ccccc2)S3)CC1	-2	-1	12	-1
CN(C)c1nc(N/N=C/c2ccccc2O)nc(Nc2ccc(F)cc2)n1	-5	-3	-19	60*
CCOc1ccc2[nH]c(=O)c(CN(Cc3nnnn3Cc3ccco3)C3CCCCC3)cc2c1	4	6	-3	-11
Cc1cc(Nc2ccc(Br)c(C)c2)n2nc(C)nc2n1	-4	10*	6	-2
CSc1nc2sc3c(c2c(=O)n1C)CCC3	2	7.7*	2	-2
O=C(NCc1ccc(F)cc1F)[C@@H]1CCCN1C(=O)[C@@H]1CCCN1C(=O)c1ccccc1	.	.	0	.
COc1cc(/C=N/N=C(N)N)ccc1OCc1ccc(Cl)cc1	-3	-1	-3	59*
CC[n+]1c(/C=C/c2ccc(N(C)C)cc2)ccc2ccccc21	-10	-8	-2	53*
Nc1ccccc1C(=O)N1CCc2ccccc21	-1	0	1	9
Nc1ccc2nc(-c3cccc(-c4nc5ccc(N)cc5[nH]4)n3)[nH]c2c1	-5	10.0*	-10	?
Fc1ccc(-[n+]2nc(Nc3ccccc3)sc2-c2c3ccccc3cc3ccccc23)cc1	-3	-3	-14	31*
CCN1CCCC1Cn1cnc2c([nH]c3cccc(Cl)c32)c1=O (stereo not drawn)	2	8.2*	-8	-1
CCCN(CCC)CCCNC(=O)c1cc2c(=O)[nH]c3ccccc3c2s1	-5	9.7*	-2	-41
CCCC(=O)Nc1ccccc1NC(C)=O	5.3*	-1	2	1
NC(N)=N/N=C/c1ccc(OCc2ccccc2)c(OCc2ccccc2)c1	0	-2	-7	-311
CN1OC[C@@H]2CN(C(=O)CCc3ccccc3)[C@H](c3cccc(-c4ccccc4)c3)C[C@@H]21	.	.	-3	-19
CN(CCc1ccccc1)C(=O)c1cccc(NC(=O)Cc2cccc(NC(=O)C3CCCN(C(=O)c4ccccc4)C3)c2)c1 (stereo not drawn)	.	.	0	-4
COC(=O)c1ccc(NS(=O)(=O)c2ccccc2)o1	4.9*	-2	-1	9
SMILES	IMP-1 inhibitor	VIM-2 inh	m5-HT2A agonist	dFosB act
CCOCCCn1c(=N)c(C(=O)NCCN2CCOCC2)cc2c(=O)n3cccc(C)c3nc21	-2	1	2	1
COc1cc(/C=N/O)ccc1OCc1ccc(Cl)cc1	-2	-2	.	.
COc1cc2cc(C(=O)N3CCOCC3)cc(-c3ccc(C)cc3)c2cc1OC	-3	1	1	-9
O=C(/C=C/c1ccoc1)c1ccccc1O	-3	-3	1	-3
CCc1nn(CC(=O)NCCN2CCN(C)CC2)c(=O)c2cc3c(OC)cccc3n12	-2	12*	-2	-6
CCCCCCOc1ccc(/C(C)=N/NC2=NCCN2)cc1[N+](=O)[O-]	-1	0	-9	55*
COCCn1c(=N)c(C(=O)NCCc2ccc(OC)cc2)cc2c(=O)n3cccc(C)c3nc21	-3	1	-1	3
COc1ccc(CNC(=O)CN(C(=O)CCC(=O)Nc2nccs2)c2ccc(C)cc2)cc1	-2	-2	-2	-9

High-throughput results (PubChem BioAssay)
